In ChEMBL document CHEMBL1255434, “Heat stress cognate 70 host protein as a potential drug target against drug resistance in hepatitis B virus” (Antimicrob Agents Chemother, 2010):
≈ marks a conversion by molar mass, not a printed value. Calls of active or inactive are those of the source. The calls are words filed in the database; no cut-off is given here.

Experiments:
[1] = Decrease in HscA70-mRNA expression in Hepatitis B virus infected in human HepG2(2.2.15) cells at 5.9 uM after 24-36 hrs by RT-PCR analysis; assay type: functional, cell-based
Hepatitis B virus [2] = test: Antiviral activity against Hepatitis B virus infected in human HepG2(2.2.15) cells assessed as decrease in intracellular viral DNA level at 5.9 uM after 72 hrs by RT-PCR analysis; assay type: functional, organism-based
Method in brief: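 HepG2.2.15 cells were treated at 5.9, 23.6, 94.5 and 378 μM and 1.51 mM for 72 h. Intracellular HBV DNA was measured by real-time PCR, with Hsc70 mRNA by RT-PCR in parallel. Amounts were expressed relative to untreated cells, set as 1. Dot blot was used as confirmation. Means and SD.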

HepG2 2.2.15 = test: Reduction in Hsc70 mRNA half-life in Hepatitis B virus infected in human HepG2(2.2.15) cells at 1.51 mM after 24 hrs by RT-PCR analysis; assay type: functional; settings: HepG2 2.2.15, 24 h
Method in brief: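 HepG2.2.15 cells treated or not with 0.4 mg/ml (1.51 mM) for 24 h, then actinomycin D 5 μg/ml added to block transcription. RNA harvested at intervals; Hsc70 mRNA by real-time RT-PCR, normalized to GAPDH. Percent remaining plotted against time to estimate T1/2. Repeated twice.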

Hepatitis B virus [3] = test: Antiviral activity against lamivudine-resistant Hepatitis B virus infected in human Huh-7 cells assessed as suppression of viral replication at 1.51 mM after 24 hrs by RT-PCR analysis; assay type: functional; settings: Huh-7, 24 h
Method in brief: (§1)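 Huh-7 cells (10^5/well) were plated and incubated overnight. They were then transfected for 24 h with pcDNA3.1 carrying one HBV strain: Lamr (rtL180M+rtM204V), Advr (rtA181V+rtN236T) or Etvr (rtL180M+rtM204V+rtS202G). Medium was replaced with fresh medium containing 0.4 mg/ml (1.51 mM) for 24 h. Intracellular HBV DNA replicative intermediates were quantified by real-time PCR against untreated controls. Performed twice.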

HepG2 = test: Decrease in Hsc70- mRNA expression in human liver HepG2 cells at 0.23 to 0.94 mM after 24 hrs by RT-PCR analysis; assay type: functional, cell-based
Method in brief: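 Hsc70 mRNA by one-step SYBR Green qRT-PCR after 24 h treatment at 0.0625 or 0.25 mg/ml (0.23 and 0.94 mM), relative to untreated cells. More than 5 experiments; means and SD.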

[4] = Cytotoxicity against human HepG2(2.2.15) cells assessed as cell growth at 1.51 mM after 36 hrs; assay type: cell-based; settings: hepg2 2.2.15, 36 h, 1510 µM
Method in brief: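 HepG2.2.15 cell growth followed during 36 h exposure to 0.4 mg/ml (1.51 mM), compared with untreated cells; experiment repeated twice.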

[5] = Decrease in Hsc70- mRNA expression in Hepatitis B virus infected in human HepG2(2.2.15) cells at 1.51 mM by RT-PCR analysis; assay type: functional, cell-based; settings: TDE = time-dependent effect
[6] = Decrease in Hsc70-protein expression in Hepatitis B virus infected in human HepG2(2.2.15) cells at 1.51 mM after 24 hrs by Western blot analysis; assay type: functional, cell-based
Method in brief: (§2)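 HepG2.2.15 cells treated 24 h at 0.4 mg/ml (1.51 mM). Western blot: RIPA lysates with PMSF and protease inhibitors, SDS-PAGE, PVDF, 5% milk/TBST block 1 h at 37°C, mouse anti-Hsc70 monoclonal, HRP secondary, ECL. Flow cytometry: rabbit anti-Hsc70 with Cy5-labelled anti-rabbit secondary. Five experiments per assay.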

[7] = Decrease in Hsc70-protein expression in Hepatitis B virus infected in human HepG2(2.2.15) cells at 1.51 mM after 24 hrs by flow-cytometric assay; assay type: functional, cell-based; method in brief: as §2
[8] = Decrease in Hsc70- mRNA expression in Hepatitis B virus infected in human HepG2(2.2.15) cells at 1.51 mM after 72 hrs by RT-PCR analysis; assay type: functional, cell-based
Method in brief: (§3)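 Dose-response in HepG2.2.15 cells: 5.9, 23.6, 94.5 and 378 μM and 1.51 mM for 72 h. Hsc70 mRNA by qRT-PCR and intracellular HBV DNA by real-time PCR, each expressed relative to untreated cells (=1). HBV DNA also checked by dot blot. EC50 from this curve.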

Hepatitis B virus [9] = test: Antiviral activity against Hepatitis B virus infected in human HepG2(2.2.15) cells assessed as decrease in intracellular viral DNA level at 1.51 mM after 36 hrs by RT-PCR analysis; assay type: functional; settings: HepG2 2.2.15, 36 h
Method in brief: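 HepG2.2.15 cells (HBV full-genome transfected HepG2) in MEM with 10% FBS, exposed to 0.4 mg/ml (1.51 mM) for 36 h. Intracellular DNA (genomic plus HBV) isolated and HBV DNA quantified by SYBR Green real-time PCR. Values were normalised to the untreated-cell mean, set as 1.0. Run 3 times; means and SD.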

Hepatitis B virus [10] = test: Antiviral activity against Hepatitis B virus infected in human HepG2(2.2.15) cells assessed as decrease in supernatant viral DNA level at 1.51 mM after 36 hrs by RT-PCR analysis; assay type: functional; design: scale not given: the % may be the effect or the level left
[11] = Decrease in Luc mRNA expression in human sHepG2(2.2.15) cells expressing pLuc-3'UTR […] by RT-PCR analysis; assay type: functional, cell-based; design: scale not given: the % may be the effect or the level left; settings: HepG2 2.2.15
[12] = Decrease in Luc mRNA expression in human sHepG2(2.2.15) cells expressing pLuc-5'UTR after 24 hrs by RT-PCR analysis; assay type: functional, cell-based; settings: HepG2 2.2.15
Method in brief: (§4)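 HepG2.2.15 cells transfected 24 h with luciferase reporter pLuc (pcDNA3.0 backbone), pLuc-3′UTR or pLuc-5′UTR (Hsc70 UTR chimeras). Cells split into two dishes, incubated overnight, then given drug or dilution buffer. Total RNA taken 12 h later; Luc mRNA by real-time RT-PCR. Three experiments; means and SD.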

[13] = Decrease in wild type Luc mRNA expression in human HepG2(2.2.15) cells after 24 hrs by RT-PCR analysis; assay type: functional, cell-based; method in brief: as §4
[14] = Decrease in HscA4-mRNA expression in Hepatitis B virus infected in human HepG2(2.2.15) cells at 1.51 mM after 24 hrs by RT-PCR analysis; assay type: functional, cell-based
Method in brief: (§5)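 HepG2.2.15 cells at 0.4 mg/ml (1.51 mM). HspA4 and Hsp90 mRNA measured as host reference genes by one-step SYBR Green qRT-PCR, alongside Hsc70 mRNA and HBV DNA.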

[15] = Decrease in HscA90-mRNA expression in Hepatitis B virus infected in human HepG2(2.2.15) cells at 1.51 mM after 24 hrs by RT-PCR analysis; assay type: functional, cell-based; method in brief: as §5
Hepatitis B virus [16] = test: Antiviral activity against Hepatitis B virus infected in human HepG2(2.2.15) cells assessed as decrease in intracellular viral DNA level at 113 uM after 72 hrs by RT-PCR analysis; assay type: functional, organism-based
Method in brief: (§6)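 HepG2.2.15 cells (HBV genome-transfected, MEM + 10% FBS) treated 72 h with drug alone or in two-drug combination. Entecavir 0.6 μg/ml (2.16 μM), adefovir 3 μg/ml (5.9 μM), lamivudine 3 μg/ml (13 μM), oxymatrine 30 μg/ml (113 μM). Intracellular HBV DNA by SYBR Green real-time PCR, relative to untreated. Experiment repeated twice; means and SD, Student's t test.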

Hepatitis B virus [17] = test: Antiviral activity against Hepatitis B virus infected in human HepG2(2.2.15) cells assessed as decrease in intracellular viral DNA level at 113 uM after 72 hrs by RT-PCR analysis in presence of adefovir; assay type: functional, organism-based; method in brief: as §6
Hepatitis B virus [18] = test: Antiviral activity against Hepatitis B virus infected in human HepG2(2.2.15) cells assessed as decrease in intracellular viral DNA level at 113 uM after 72 hrs by RT-PCR analysis in presence of entecavir; assay type: functional, organism-based; method in brief: as §6
Hepatitis B virus [19] = test: Antiviral activity against Hepatitis B virus infected in human HepG2(2.2.15) cells assessed as reduction in viral DNA level at 23.6 uM to 1.51 mM after 72 hrs by RT-PCR analysis; assay type: functional; method in brief: as §3
Hepatitis B virus [20] = test: Antiviral activity against Hepatitis B virus infected in human HepG2(2.2.15) cells assessed as reduction in viral DNA level by RT-PCR analysis; assay type: functional, organism-based
[21] = Cytotoxicity against human HepG2(2.2.15) cells assessed as cell killing by MTT assay; assay type: cell-based
Method in brief: (§7)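 CC50 from MTT assay in HepG2.2.15 cells. Therapeutic ratio taken as CC50 over the anti-HBV EC50 from the 72 h dose-response measuring intracellular HBV DNA by real-time PCR.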

[22] = Therapeutic index, ratio of CC50 for human sHepG2(2.2.15) cells to IC50 for Hepatitis B virus; assay type: cell-based; settings: HepG2 2.2.15 cells; method in brief: as §7
Hepatitis B virus [23] = test: Antiviral activity against Hepatitis B virus infected in human HepG2(2.2.15) cells assessed as reduction in viral DNA replicative intermediates at 23.6 uM to 1.51 mM after 24 hrs by RT-PCR analysis; assay type: functional
Hepatitis B virus [24] = test: Antiviral activity against Hepatitis B virus infected in human HepG2(2.2.15) cells assessed as reduction in genomic viral DNA at 23.6 uM to 1.51 mM after 24 hrs by RT-PCR analysis; assay type: functional; design: scale not given: the % may be the effect or the level left
Hepatitis B virus [25] = test: Antiviral activity against Hepatitis B virus infected in human HepG2(2.2.15) cells assessed as reduction in viral DNA level at 1.51 mM for 12, 24 or 36 hrs by RT-PCR analysis; assay type: functional, organism-based
Method in brief: (§8)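 HepG2.2.15 cells exposed to 0.4 mg/ml (1.51 mM) for 12, 24 or 36 h. Total RNA taken for HBV mRNA by one-step SYBR Green qRT-PCR; intracellular DNA isolated for HBV DNA by real-time PCR. Each value scaled to the mean of untreated cells set as 1.0. Three experiments; means and SD.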

Hepatitis B virus [26] = test: Antiviral activity against Hepatitis B virus infected in human HepG2(2.2.15) cells assessed as reduction in viral mRNA level at 1.51 mM for 12, 24 or 36 hrs by RT-PCR analysis; assay type: functional, organism-based; method in brief: as §8
Hepatitis B virus [27] = test: Antiviral activity against adefovir-resistant Hepatitis B virus infected in human Huh-7 cells assessed as suppression of viral replication at 1.51 mM after 24 hrs by RT-PCR analysis; assay type: functional; settings: Huh-7, 24 h; method in brief: as §1
Hepatitis B virus [28] = test: Antiviral activity against entecavir-resistant Hepatitis B virus infected in human Huh-7 cells assessed as suppression of viral replication at 1.51 mM after 24 hrs by RT-PCR analysis; assay type: functional; settings: Huh-7, 24 h; method in brief: as §1
[29] = Half life in human blood; assay type: ADME, tissue-based
Hepatitis B virus [30] = test: Antiviral activity against drug-resistant chronic Hepatitis B virus infected patients assessed as reduction in viral DNA at 0.4 g/day, po for 12 months; assay type: functional
[31] = Cytotoxicity against human HepG2(2.2.15) cells assessed as cell survival at 113 uM continuous exposure measured after 7 months; settings: hepg2 2.2.15, 5113.5 h
[32] = Cytotoxicity against human HepG2(2.2.15) cells assessed as cell survival at 113 uM continuous exposure measured after 2 months; settings: hepg2 2.2.15, 1461 h
Hepatitis B virus [33] = test: Antiviral activity against Hepatitis B virus infected in human HepG2(2.2.15) cells assessed as reduction in viral DNA level at 113 uM continuous exposure measured after 2 months by RT-PCR analysis
Hepatitis B virus [34] = test: Antiviral activity against Hepatitis B virus infected in human HepG2(2.2.15) cells assessed as reduction in viral DNA level at 113 uM continuous exposure measured after 7 months by RT-PCR analysis

**Q.** With Nc1ncnc2c1ncn2CCOCP(=O)(O)O as the compound, how does the Activity [1] read?
**A.** inactive

**Q.** And the Activity (Hepatitis B virus [2])?
**A.** Active

**Q.** What does the source list for O=C1CCC[C@@H]2[C@H]3CCC[N+]4([O-])CCC[C@@H](CN12)[C@@H]34 (stereo partly specified) [OXYMATRINE]?
**A.** inhibition at 1510 µM (HepG2 2.2.15): 50%; inhibition at 1510 µM (Hepatitis B virus [3]): 62%; Activity (HepG2): Active; Activity [4]: Non-toxic; Activity [5]: tde; Activity [6]: Active; Activity [7]: Active; Activity [8]: inactive; inhibition at 1510 µM (Hepatitis B virus [9]): 62%; Activity (Hepatitis B virus [10]): 60%; Activity [11]: 50%; Activity [12]: inactive; Activity [13]: inactive; Activity [14]: inactive; Activity [15]: inactive; Activity (Hepatitis B virus [16]): Active; Activity (Hepatitis B virus [17]): Active; Activity (Hepatitis B virus [18]): Active; inhibition (INH) (Hepatitis B virus [19]): 43%; EC50 (Hepatitis B virus [20]): 31 µg/mL (≈ 117 µM); MTT [21]: 3.12 mg/mL; selectivity ratio [22]: > 100; inhibition (INH) (Hepatitis B virus [23]): 75%; Activity (Hepatitis B virus [24]): 54%; Activity (Hepatitis B virus [25]): Active; Activity (Hepatitis B virus [26]): inactive; inhibition at 1510 µM (Hepatitis B virus [27]): 62%; inhibition at 1510 µM (Hepatitis B virus [28]): 62%; half-life [29]: 2.4 h; log10cfu (Hepatitis B virus [30]): 1.5; Activity [31]: Non-toxic; Activity [32]: Non-toxic; Activity (Hepatitis B virus [33]): Active; Activity (Hepatitis B virus [34]): Active
